The values that follow come from ChEMBL document CHEMBL1649283, “In vitro activities of piperaquine, lumefantrine, and dihydroartemisinin in Kenyan Plasmodium falciparum isolates and polymorphisms in pfcrt and pfmdr1” (Antimicrob Agents Chemother, 2009).

Holding throughout (type): functional, organism-based
Assay [1] has as its system Plasmodium falciparum. The experiment in a line: Antiplasmodial activity against multidrug-resistant Plasmodium falciparum […] after 18 hrs by [3H]hypoxanthine incorporation assay. Summed up: (§1)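 Reference strains (multidrug-resistant V1S, drug-sensitive 3D7) in RPMI 1640 with 15% human serum. Threefold drug dilutions; 0.5% parasitemia, 1.5% hematocrit; 66 h at 37°C under 5% O2/5% CO2/90% N2, then [3H]hypoxanthine added for 18 h, freeze-thaw lysis, counting. IC50 by nonlinear regression of dose-response; four determinations per strain.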

Assay [2] relates to Plasmodium falciparum. Briefly: Antiplasmodial activity against multidrug-sensitive Plasmodium falciparum 3D7 after 18 hrs by [3H]hypoxanthine incorporation assay. Summed up: as §1
The test system of assay [3] is Plasmodium falciparum. Briefly: Antiplasmodial activity against Plasmodium falciparum clinical isolate after 18 hrs by [3H]hypoxanthine incorporation assay. The essentials:
(§2)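 Kenyan field isolates, culture-adapted in long term (some cryopreserved first), grown in RPMI 1640 with 15% human serum, HEPES, bicarbonate, glutamine and pABA. Genotyped at pfcrt 76 and pfmdr1 86 from dried blood spots. Threefold dilutions; 0.5% parasitemia, 1.5% hematocrit; 66 h at 37°C in 5% O2/5% CO2/90% N2, then [3H]hypoxanthine for 18 h. IC50 by nonlinear regression; each isolate measured twice.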

Assay [4] concerns Plasmodium falciparum. Briefly: Antiplasmodial activity against Plasmodium falciparum harboring mutant pfcrt-76 gene after 18 hrs by [3H]hypoxanthine incorporation assay. Summed up:
as §2

For assay [5], the system named is Plasmodium falciparum. Briefly: Antiplasmodial activity against Plasmodium falciparum harboring wild type pfmdr-1-86 gene after 18 hrs by [3H]hypoxanthine incorporation assay. The essentials: as §2
Assay [6] has as its system Plasmodium falciparum. Briefly: Antiplasmodial activity against Plasmodium falciparum harboring mutant pfmdr-1-86 gene after 18 hrs by [3H]hypoxanthine incorporation assay. Summed up: as §2
Assay [7] concerns Plasmodium falciparum. Briefly: Antiplasmodial activity against Plasmodium falciparum harboring wild type and mutant pfcrt-76 gene after 18 hrs by [3H]hypoxanthine incorporation assay. Summed up: as §2
Assay [8] concerns Plasmodium falciparum. The experiment in a line: Antiplasmodial activity against Plasmodium falciparum harboring mutant pfcrt-76 and mutant pfmdr-1-86 gene after 18 hrs by [3H]hypoxanthine incorporation assay. The essentials: as §2
The test system of assay [9] is Plasmodium falciparum. The experiment in a line: Antiplasmodial activity against Plasmodium falciparum harboring mutant pfcrt-76 and wild type pfmdr-1-86 gene after 18 hrs by [3H]hypoxanthine incorporation assay. The essentials: as §2
The test system of assay [10] is Plasmodium falciparum. The experiment in a line: Antiplasmodial activity against Plasmodium falciparum harboring wild type and mutant pfmdr-1-86 gene after 18 hrs by [3H]hypoxanthine incorporation assay. Summed up:
as §2

Assay [11] has as its system Plasmodium falciparum. Briefly: Antiplasmodial activity against Plasmodium falciparum harboring wild type pfcrt-76 and mutant pfmdr-1-86 gene after 18 hrs by [3H]hypoxanthine incorporation assay. The essentials: as §2
Assay [12] has as its system Plasmodium falciparum. The experiment in a line: Antiplasmodial activity against Plasmodium falciparum harboring wild type pfcrt-76 and wild type pfmdr-1-86 gene after 18 hrs by [3H]hypoxanthine incorporation assay. Summed up:
as §2

Assay [13] has as its system Plasmodium falciparum. Briefly: Antiplasmodial activity against Plasmodium falciparum harboring wild type pfcrt-76 gene after 18 hrs by [3H]hypoxanthine incorporation assay. The essentials:
as §2

pIC50: −log10 of the molar value.

`C[C@H]1[C@@H](O)O[C@@H]2O[C@@]3(C)CC[C@H]4[C@H](C)CC[C@@H]1[C@@]24OO3` [ARTENIMOL]: the negative logarithm of the IC50 (pIC50) with Plasmodium falciparum [1] was 8.70; in the assay with Plasmodium falciparum [2], 8.70; in the assay on Plasmodium falciparum [3], 8.70; with Plasmodium falciparum [4], above 7.60; in the assay with Plasmodium falciparum [5], 8.52; in the assay with Plasmodium falciparum [6], 8.70.
In the case of `CCN(CC)CCCC(C)Nc1ccnc2cc(Cl)ccc12` (configuration not stated) [CHLOROQUINE], the pIC50 is 7.68 in the assay on Plasmodium falciparum [7], 7.24 in the assay with Plasmodium falciparum [4], 7.14 in the assay with Plasmodium falciparum [8] and 7.27 in the assay on Plasmodium falciparum [9].
For `CCCCN(CCCC)CC(O)c1cc(Cl)cc2c1-c1ccc(Cl)cc1/C2=C/c1ccc(Cl)cc1` (configuration not stated) [LUMEFANTRINE], the negative logarithm of the IC50 (pIC50) is 7.62 in the assay with Plasmodium falciparum [1]; 7.02 in the assay on Plasmodium falciparum [2]; 7.30 in the assay on Plasmodium falciparum [3]; 7.17 in the assay with Plasmodium falciparum [7]; 7.37 in the assay on Plasmodium falciparum [4]; 6.91 in the assay with Plasmodium falciparum [5]. For the same compound, the pIC50 in the assay on Plasmodium falciparum [6] was 7.37; in the assay on Plasmodium falciparum [10] it was 7.24; with Plasmodium falciparum [8] it was 7.51; with Plasmodium falciparum [9], 7.00; with Plasmodium falciparum [11], 7.20; in the assay on Plasmodium falciparum [12], 6.76.
For the compound `Clc1ccc2c(N3CCN(CCCN4CCN(c5ccnc6cc(Cl)ccc56)CC4)CC3)ccnc2c1` [PIPERAQUINE], the negative-log IC50 (pIC50) is 7.38 in the assay on Plasmodium falciparum [1]; 7.57 in the assay on Plasmodium falciparum [2]; 7.49 in the assay on Plasmodium falciparum [3]; 7.46 with Plasmodium falciparum [13]; 7.42 with Plasmodium falciparum [4].

The pIC50 is −log10 of the IC50, conventionally taken in molar units. The low end stands for a large IC50, the high end for a small IC50.
